The test system of series [1] is A-375. The series can be described thus: Induction of apoptosis in human A375 cells at 2 uM. It is filed as functional, cell-based. A digest of the protocol:
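A375 melanoma cells (5 × 10⁵ per 60 mm dish) grown 24 h, then exposed to 2 μM compound (final) for 24 h; DMSO-treated cells as control. Cells harvested with trypsin–EDTA, fixed in ice-cold 70% ethanol, treated with RNase A, and stained with propidium iodide. DNA content of 20,000 events read by flow cytometry; sub-G1 (G0) area taken as apoptotic.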

For series [2], the system named is A-375. The series is described as follows: Cell cycle arrest in human A375 cells assessed as accumulation at G0 phase at 0.5 uM after 24 hrs using propidium iodide staining by flow cytometry. It is filed as functional. In short, it runs like this: (§1)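 A375 cells (5×10^5) grown 24 h, then exposed to compound 24 h (DMSO control). Trypsin–EDTA harvest, fixed in ice-cold 70% ethanol at 4 °C 30 min, RNase A 37 °C 30 min, propidium iodide staining. DNA content measured by flow cytometry on 20,000 events, gated as sub-G1/G0, G1, S and G2/M.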

For series [3], the system named is A-375. The series can be described thus: Cell cycle arrest in human A375 cells assessed as accumulation at G1 phase at 0.5 uM after 24 hrs using propidium iodide staining by flow cytometry. The format is functional. In short, it runs like this:
as §1

For series [4], the system named is A-375. The series can be described thus: Cell cycle arrest in human A375 cells assessed as accumulation at S phase at 0.5 uM after 24 hrs using propidium iodide staining by flow cytometry. The format is functional. In short, it runs like this:
as §1
(In general: A flow cytometer gives signals particle by particle.)

In series [5] the test system is A-375. The series is described as follows: Cell cycle arrest in human A375 cells assessed as accumulation at G0/G1 phase at 0.5 uM after 24 hrs using propidium iodide staining by flow cytometry. The format is functional. In short, it runs like this:
as §1

Series [6] concerns A-375. The series is described as follows: Cell cycle arrest in human A375 cells assessed as accumulation at G0 phase at 1 uM after 24 hrs using propidium iodide staining by flow cytometry. It is filed as functional. In short, it runs like this: as §1
Series [7] deals with A-375. The series is described as follows: Cell cycle arrest in human A375 cells assessed as accumulation at G1 phase at 1 uM after 24 hrs using propidium iodide staining by flow cytometry. The format is functional. In short, it runs like this: as §1
Series [8] has as its system A-375. The series can be described thus: Cell cycle arrest in human A375 cells assessed as accumulation at S phase at 1 uM after 24 hrs using propidium iodide staining by flow cytometry. It is filed as functional. A digest of the protocol:
as §1

Series [9] has as its system A-375. The series can be described thus: Cell cycle arrest in human A375 cells assessed as accumulation at G2/M phase at 1 uM after 24 hrs using propidium iodide staining by flow cytometry. It is filed as functional. A digest of the protocol:
as §1

The test system of series [10] is A-375. The series can be described thus: Cell cycle arrest in human A375 cells assessed as accumulation at sub-G0 phase at 0.5 uM after 24 hrs using propidium iodide staining by flow cytometry. The format is functional. In short, it runs like this:
as §1

Series [11] relates to HT-29. The series is described as follows: Antitumor activity against human HT-29 cells xenografted in SCID mouse assessed as reduction tumor volume at 15 mg/kg, ip measured on day 1. It is filed as functional. The conditions noted are these: route intraperitoneal. A digest of the protocol: (§2)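 HT29 xenografts in scid mice; dosing ip on days 1, 5 and 9 (q4d), 5 or 10 mg/kg per dose (total 15 or 30 mg/kg); vehicle control group. Tumour volume, body weight and toxicity followed for 35 days. Relative tumour volume = volume on given day / volume on day 1; T/C = mean RTV treated / mean RTV control.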
On the technique in general: A xenograft is tissue or cells of one species grown in another, often human tumour cells in immunodeficient mice.

In series [12] the test system is HT-29. The series is described as follows: Antitumor activity against human HT-29 cells xenografted in SCID mouse assessed as reduction tumor volume at 30 mg/kg, ip measured on day 1. It is filed as functional. The conditions noted are these: route intraperitoneal. In short, it runs like this:
as §2

Series [13] relates to HT-29. The series is described as follows: Antitumor activity against human HT-29 cells xenografted in SCID mouse assessed as reduction tumor volume at 15 mg/kg, ip measured on day 9. The format is functional. The conditions noted are these: route intraperitoneal. In short, it runs like this:
as §2

The subject of series [14] is HT-29. The series can be described thus: Antitumor activity against human HT-29 cells xenografted in SCID mouse assessed as reduction tumor volume at 30 mg/kg, ip measured on day 9. The conditions noted are these: route intraperitoneal. It is filed as functional. A digest of the protocol:
as §2

Series [15] relates to HT-29. The series is described as follows: Antitumor activity against human HT-29 cells xenografted in SCID mouse assessed as reduction tumor volume at 15 mg/kg, ip measured on day 17. It is filed as functional. As to conditions: route intraperitoneal. A digest of the protocol: as §2
Series [16] concerns HT-29. The series is described as follows: Antitumor activity against human HT-29 cells xenografted in SCID mouse assessed as reduction tumor volume at 30 mg/kg, ip measured on day 21. It is filed as functional. The conditions noted are these: route intraperitoneal. A digest of the protocol: as §2
The test system of series [17] is HT-29. The series is described as follows: Antitumor activity against human HT-29 cells xenografted in SCID mouse assessed as reduction tumor volume at 15 mg/kg, ip measured on day 25. The format is functional. As to conditions: route intraperitoneal. A digest of the protocol:
as §2

Series [18] relates to HT-29. The series is described as follows: Antitumor activity against human HT-29 cells xenografted in SCID mouse assessed as reduction tumor volume at 30 mg/kg, ip measured on day 25. The format is functional. The conditions noted are these: route intraperitoneal. In short, it runs like this: as §2
The test system of series [19] is HT-29. The series is described as follows: Antitumor activity against human HT-29 cells xenografted in SCID mouse assessed as reduction tumor volume at 15 mg/kg, ip measured on day 28. It is filed as functional. As to conditions: route intraperitoneal. In short, it runs like this: as §2
Series [20] relates to HT-29. The series can be described thus: Antitumor activity against human HT-29 cells xenografted in SCID mouse assessed as reduction tumor volume at 15 mg/kg, ip measured on day 35. The format is functional. As to conditions: route intraperitoneal. A digest of the protocol: as §2
For series [21], the system named is HT-29. The series is described as follows: Antitumor activity against human HT-29 cells xenografted in SCID mouse assessed as reduction tumor volume at 30 mg/kg, ip measured on day 35. The format is functional. As to conditions: route intraperitoneal. A digest of the protocol: as §2
Series [22] is described as follows: Toxicity in SCID mouse. It is filed as organism-based. As to conditions: in vivo.
For the next series, the system named is Mus musculus. The series is described as follows: Toxicity in SCID mouse assessed as weight loss at 30 mg/kg, ip. It is filed as organism-based. On the set-up: dose 30 mg/kg, route intraperitoneal. The conditions noted are these: in vivo. In short, it runs like this: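 HT29 xenograft-bearing scid mice dosed ip at 5 or 10 mg/kg on days 1, 5 and 9 (q4d), totalling 15 or 30 mg/kg. Vehicle-treated control group. Body weight, survival and signs of overt toxicity were recorded over the 35-day study.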

Where “and” joins values, the source holds several entries; their conditions need not be identical. Equal values may be shown once.

Broadly, the T/C is the ratio of treated to control.

As for `COc1cc(-c2nc3ccccc3s2)ccc1OCCCCCOc1cc2c(cc1OC)C(=O)N1CCC[C@H]1C=N2`, the Activity result is “Dose-dependent effect” in the series with A-375 [1]; 2.13% in the series on A-375 [2]; 64.95% in the series on A-375 [3]; 64.95% in the series with A-375 [4]; 67.08% in the series with A-375 [5]; 2.7% in the series with A-375 [6]. Also, the Activity is 61.56% in the series on A-375 [7]; 15.42% with A-375 [8]; 20.32% with A-375 [9]; 2.13% in the series with A-375 [10]; “Non-toxic” in the series on Mus musculus. For the same compound, the T/C is 1% in the series on HT-29 [11]; 1% in the series on HT-29 [12]; 0.49% in the series with HT-29 [13]; 0.78% in the series with HT-29 [14]; 0.65% and 0.28% with HT-29 [15]; 0.58% with HT-29 [16]. For the same compound, the T/C with HT-29 [17] was 0.72% and 0.2%; in the series with HT-29 [18], 0.67%; with HT-29 [19] it was 0.73% and 0.18%; with HT-29 [20], 0.82% and 0.14%; in the series on HT-29 [21], 0.68%. Besides, in series [22], the MTD was under 50 mg/kg.

These data come from ChEMBL document CHEMBL1177643, “Synthesis, DNA-binding ability and anticancer activity of benzothiazole/benzoxazole-pyrrolo[2,1-c][1,4]benzodiazepine conjugates” (Bioorg Med Chem, 2010).
